Results reported in ChEMBL document CHEMBL4622947, “Synthesis and anti-inflammatory activity of 2-oxo-2H-chromenyl and 2H-chromenyl-5-oxo-2,5-dihydrofuran-3-carboxylates” (Bioorg Med Chem Lett, 2020).
The source made the active and inactive calls. The calls are words filed in the database; no cut-off is given here.

How the values were obtained:
U-937 [1] = experiment: Antiinflammatory activity in human U937 cells assessed as inhibition of PMA/LPS-stimulated IL-6 production at 20 uM after 24 hrs by ELISA; assay type: functional, cell-based
[2] = Cytotoxicity against human U937 cells assessed as cell viability at 20 uM relative to control; assay type: cell-based, U-937; settings: read-out: Activity
U-937 [3] = experiment: Antiinflammatory activity in human U937 cells assessed as inhibition of PMA/LPS-stimulated TNFalpha production at 20 uM after 24 hrs by ELISA relative to control; assay type: functional; settings: U-937, 24 h
Procedure, shortened: (§1)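 TNF-α from U937 cells was quantified by ELISA. Percent inhibition was read at 20 μM, and IC50 (μM) was reported as mean ± error.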

Mus musculus [4] = experiment: Antiinflammatory activity in BALB/c mouse assessed as inhibition of LPS-induced TNFalpha production at 100 mg/kg, administered for 3 days followed by LPS stimulation by ELISA; assay type: functional, organism-based
Procedure, shortened: (§2)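 BALB/c mice were pre-treated with 100 mg/kg test compound for three consecutive days, then challenged with LPS at 10 mg/kg IP. Serum TNF-α and IL-6 were measured by ELISA and compared with LPS-only and vehicle control groups. Values are mean ± S.E.M., n = 5.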

Mus musculus [5] = experiment: Antiinflammatory activity in BALB/c mouse assessed as inhibition of LPS-induced IL6 production at 100 mg/kg, administered for 3 days followed by LPS stimulation by ELISA; assay type: functional, organism-based; procedure, shortened: as §2
U-937 [6] = experiment: Antiinflammatory activity in human U937 cells assessed as inhibition of PMA/LPS-stimulated TNFalpha production after 24 hrs by ELISA; assay type: functional, cell-based; settings: U-937, 24 h; procedure, shortened: as §1
U-937 [7] = experiment: Antiinflammatory activity in human U937 cells assessed as inhibition of PMA/LPS-stimulated TNFalpha production at 1 uM after 24 hrs by ELISA relative to control; assay type: functional; settings: U-937, 24 h

IC50 (U-937 [6])	Compound	inhibition (U-937 [1])	viability at 20 µM [2]	inhibition at 20 µM (U-937 [3])	inhibition (Mus musculus [4])	inhibition (Mus musculus [5])	inhibition at 1 µM (U-937 [7])
–	CCOC(=O)C1=C(OCC)C(=O)OC1C1=C(Cl)c2ccc3ccccc3c2OC1 (configuration not stated)	inactive	83.6%	4.1%	–	–	–
–	CCOC(=O)C1=C(OCC)C(=O)OC1C1=C(Cl)c2ccccc2OC1 (configuration not stated)	inactive	88.9%	50.6%	–	–	–
–	CCOC(=O)C1=C(OCC)C(=O)OC1c1c(Cl)c2ccccc2oc1=O (configuration not stated)	inactive	75.9%	40.7%	–	–	–
142 nM	COC(=O)C1=C(OC)C(=O)OC1C1=C(Cl)c2c(ccc(C)c2C)OC1 (configuration not stated)	inactive	92.1%	70.4%	Active	Active	–
–	CCOC(=O)C1=C(OCC)C(=O)OC1C1=C(Cl)c2ccc(C)c(C)c2OC1 (configuration not stated)	inactive	89.9%	23.3%	–	–	–
–	COC(=O)C1=C(OC)C(=O)OC1c1c(Cl)c2cc(-c3ccccc3)ccc2oc1=O (configuration not stated)	inactive	82.3%	44.2%	–	–	–
–	CCOC(=O)C1=C(OCC)C(=O)OC1c1c(Cl)c2cc(-c3ccccc3)ccc2oc1=O (configuration not stated)	inactive	83.1%	20%	–	–	–
–	COC(=O)C1=C(OC)C(=O)OC1c1c(Cl)c2cc(C)cc(C)c2oc1=O (configuration not stated)	inactive	86.1%	44.9%	–	–	–
–	CCOC(=O)C1=C(OCC)C(=O)OC1C1=C(Cl)c2c(ccc(C)c2C)OC1 (configuration not stated)	inactive	85.2%	29.7%	–	–	–
–	COC(=O)C1=C(OC)C(=O)OC1C1=C(Cl)c2cc(C)c(C)cc2OC1 (configuration not stated)	inactive	90.7%	49.7%	–	–	–
–	CCOC(=O)C1=C(OCC)C(=O)OC1c1c(Cl)c2cc(C)ccc2oc1=O (configuration not stated)	inactive	79.8%	32.3%	–	–	–
–	CCOC(=O)C1=C(OCC)C(=O)OC1C1=C(Cl)c2cc(C)ccc2OC1 (configuration not stated)	inactive	81.6%	6.4%	–	–	–
33 nM	C[C@]12C=CC(=O)C=C1CC[C@@H]1[C@@H]2[C@@H](O)C[C@@]2(C)[C@H]1CC[C@]2(O)C(=O)CO [PREDNISOLONE]	–	–	–	–	–	98%
–	COC(=O)C1=C(OC)C(=O)OC1C1=C(Cl)c2cc(Cl)ccc2OC1 (configuration not stated)	inactive	84.6%	19.4%	–	–	–
70 nM	COC(=O)C1=C(OC)C(=O)OC1c1c(Cl)c2cc(Br)ccc2oc1=O (configuration not stated)	inactive	85.3%	76.9%	–	–	–
–	CCOC(=O)C1=C(OCC)C(=O)OC1c1c(Cl)c2cc(C)c(C)cc2oc1=O (configuration not stated)	inactive	79%	26.8%	–	–	–

IC50 (U-937 [6])	Compound	inhibition (U-937 [1])	viability at 20 µM [2]	inhibition at 20 µM (U-937 [3])	inhibition (Mus musculus [4])	inhibition (Mus musculus [5])	inhibition at 1 µM (U-937 [7])
13000 nM	COC(=O)C1=C(OC)C(=O)OC1C1=C(Cl)c2cc(Br)ccc2OC1 (configuration not stated)	inactive	94.3%	80.2%	–	–	–
–	COC(=O)C1=C(OC)C(=O)OC1C1=C(Cl)c2ccc(C)c(C)c2OC1 (configuration not stated)	inactive	93.8%	45.7%	–	–	–
18700 nM	COC(=O)C1=C(OC)C(=O)OC1C1=C(Cl)c2ccccc2OC1 (configuration not stated)	inactive	88.1%	95.5%	–	–	–
–	COC(=O)C1=C(OC)C(=O)OC1C1=C(Cl)c2ccc3ccccc3c2OC1 (configuration not stated)	inactive	80.2%	29.1%	–	–	–
1110 nM	CCOC(=O)C1=C(OCC)C(=O)OC1c1c(Cl)c2cc(C)cc(C)c2oc1=O (configuration not stated)	inactive	96.8%	80.2%	–	–	–
–	COC(=O)C1=C(OC)C(=O)OC1C1=C(Cl)c2cc(C)ccc2OC1 (configuration not stated)	inactive	88.5%	35.6%	–	–	–
10600 nM	CCOC(=O)C1=C(OCC)C(=O)OC1C1=C(Cl)c2cc(Cl)ccc2OC1 (configuration not stated)	inactive	79.4%	75.9%	–	–	–
423 nM	CCOC(=O)C1=C(OCC)C(=O)OC1c1c(Cl)c2cc(Cl)ccc2oc1=O (configuration not stated)	inactive	90.7%	97.1%	Active	Active	–
47 nM	CCOC(=O)C1=C(OCC)C(=O)OC1c1c(Cl)c2cc(Br)ccc2oc1=O (configuration not stated)	inactive	83%	91%	–	–	–
–	COC(=O)C1=C(OC)C(=O)OC1c1c(Cl)c2ccccc2oc1=O (configuration not stated)	inactive	78.3%	27.1%	–	–	–
–	COC(=O)C1=C(OC)C(=O)OC1c1c(Cl)c2cc(C)ccc2oc1=O (configuration not stated)	inactive	84.3%	14.8%	–	–	–
–	COC(=O)C1=C(OC)C(=O)OC1c1c(Cl)c2cc(C)c(C)cc2oc1=O (configuration not stated)	inactive	75.9%	34.9%	–	–	–
6240 nM	COC(=O)C1=C(OC)C(=O)OC1c1c(Cl)c2cc(Cl)ccc2oc1=O (configuration not stated)	inactive	93.1%	75%	–	–	–
3260 nM	CCOC(=O)C1=C(OCC)C(=O)OC1C1=C(Cl)c2cc(Br)ccc2OC1 (configuration not stated)	inactive	87.2%	73.3%	–	–	–
11200 nM	CCOC(=O)C1=C(OCC)C(=O)OC1C1=C(Cl)c2cc(C)c(C)cc2OC1 (configuration not stated)	inactive	93.4%	96.1%	–	–	–
